Compounds with a hit are over-represented: about 11% of the library has one in this group of screens.
S1P1 ag pot: activates or potentiates agonism at human S1P1 receptor; P21453; S1P1 CRE-bla cells, forskolin, beta-lactamase FRET, potentiator mode; S1P1 agonist co-added at EC20, 2 nM; 100% = saturating reference agonist, 0% = basal; activation, % at 9.5 µM; 56,000 compounds, 0.57% hits; AID 449;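 active = activation above a cutoff set at the mean activation of all tested compounds plus 3 SD, cut at about 54% in these data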;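 also: forskolin at 4 µM as EC80 and the EC20 agonist is SEW2871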
D1 mod: allosterically modulates the human D1 dopamine receptor. P21728. B-score at 10 µM. 58,000 compounds, 5.9% hits. HEK293 D1, CRE-luciferase, dopamine EC30 potentiation; actives deviate in either direction;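 active = luminescence count or its row- and column-corrected plate score outside the 99.7% band of the plate's sample wells, on either side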
Target sequence (P21728 whole entry, looked up): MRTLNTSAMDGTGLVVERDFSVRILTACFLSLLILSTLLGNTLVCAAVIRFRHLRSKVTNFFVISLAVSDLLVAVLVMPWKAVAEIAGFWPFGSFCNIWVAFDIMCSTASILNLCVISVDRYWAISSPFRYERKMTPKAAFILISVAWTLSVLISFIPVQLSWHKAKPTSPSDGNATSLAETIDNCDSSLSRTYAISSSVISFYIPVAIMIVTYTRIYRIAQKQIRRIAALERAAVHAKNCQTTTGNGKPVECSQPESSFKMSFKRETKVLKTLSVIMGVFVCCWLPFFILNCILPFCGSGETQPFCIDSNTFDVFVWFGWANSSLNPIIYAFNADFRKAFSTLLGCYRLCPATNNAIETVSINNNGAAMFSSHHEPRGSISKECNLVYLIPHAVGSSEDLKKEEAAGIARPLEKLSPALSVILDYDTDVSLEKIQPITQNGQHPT
M1 antagonist: antagonists of rat M1 muscarinic receptor. P08482. CHO-M1 cells, Fluo-4 calcium, ACh EC80 antagonist mode; hits give low values. B-score at 10 µM. 64,000 compounds, 3.4% hits;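 active = calcium fluorescence response, raw or row-and-column corrected B-score, differing from the plate sample mean either way at a set confidence level, mostly lower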
S1P3 agonist: S1P3 (human) receptor agonism; activation, % at 4.5 µM; AID 373; 60,000 compounds, 0.1% hits; S1P3 NFAT-BLA reporter cells, FRET ratio; relative to 1 µM S1P, basal subtracted;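 active = activation above the screen-wide mean plus 3 SD, cut at about 4.5% in these data, passing the limit was not always enough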
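material = human S1P3 NFAT-BLA reporter CHO cells | schedule = 4 h compound at 37 °C, 2 h substrate at RT | measured by = fluorescent BLA substrate, ex 405 nm, em 460/535 nm ratio | controls = 1 µM S1P reference | replication = primary once, confirmation triplicate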
M1 agonist: agonists of M1 muscarinic receptor | CHO-M1 cells, Fluo-4 calcium fluorescence, agonist mode; hits give high values | B-score at 10 µM | 64,000 compounds, 3% hits | AID 626;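 active = fluorescence rise, raw or as B-score row- and column-corrected plate score, outside the 99.7% band of its plate's samples, either direction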
M1 antag conf: confirmation of rat M1 muscarinic receptor antagonists; shares compounds with M1 antagonist; CHO-M1 cells, Fluo-4 calcium, ACh EC80 antagonism; hits give low values; calcium response (max-min fluorescence) at 10 µM; 1,700 compounds, 43% hits;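 active = calcium response below the same-plate mean of wells given acetylcholine alone at its 80%-effect dose, minus 3 SD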
mGluR4 antag: selectivity test for M1 antagonists: human mGluR4 receptor | shares compounds with M1 antagonist | CHO-mGluR4 calcium flux, Fluo-4 fluorescence, glutamate EC80; hits give low values | fluorescence response (max-min) at 10 µM | 1,700 compounds, 0.9% hits;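 active = fluorescence response below the plate's average for near-maximal glutamate wells, less 3 SD of those wells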;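 also: raw unnormalized fluorescence span taken in the window right after glutamate addition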
Numbers stand for hits.

How did C=CCn1c(=O)c(C(=O)Nc2ccccc2C(=O)OCC)c(O)c2ccccc21 do in these assays?
S1P1 ag pot: inactive; D1 mod: inactive; M1 antagonist: -2.5; S1P3 agonist: inactive; M1 agonist: inactive; M1 antag conf: inactive; mGluR4 antag: inactive

What do the screens show for `O=C(O)CCCC(=O)Nc1ccccc1C(=O)N1CCCC1`?
S1P1 ag pot: inactive; D1 mod: inactive; M1 antagonist: inactive; S1P3 agonist: inactive; M1 agonist: inactive

Results for N#Cc1nc(COc2ccc(-c3ccccc3)cc2)oc1NCCCN1CCOCC1 ?
S1P1 ag pot: inactive; D1 mod: inactive; M1 antagonist: -2.98; S1P3 agonist: inactive; M1 agonist: inactive; M1 antag conf: inactive; mGluR4 antag: inactive

Results for CCOC(=O)c1cc(C)n(-c2c(C)n(C)n(-c3ccccc3)c2=O)c1C ?
S1P1 ag pot: inactive; D1 mod: inactive; M1 antagonist: -4.5; S1P3 agonist: inactive; M1 agonist: inactive; M1 antag conf: 430; mGluR4 antag: inactive

Results for O=C(C1CCC(=O)N1Cc1ccccc1Cl)N1CCN(c2cccc(Cl)c2)CC1 (stereo not given) ?
S1P1 ag pot: inactive; D1 mod: inactive; M1 antagonist: inactive; S1P3 agonist: inactive; M1 agonist: inactive

Results for Cc1onc(-c2c(F)cccc2Cl)c1C(=O)OCn1nnc2ccccc2c1=O ?
S1P1 ag pot: inactive; D1 mod: inactive; M1 antagonist: inactive; S1P3 agonist: inactive; M1 agonist: inactive

How did O=C1CC(=O)N(Cc2cccs2)C(=O)N1 do in these assays?
S1P1 ag pot: inactive; D1 mod: inactive; M1 antagonist: inactive; S1P3 agonist: inactive; M1 agonist: inactive

Results for COc1cccc(C(=O)Cn2c(N3CCCCC3)nc3c2c(=O)n(C)c(=O)n3C)c1 ?
S1P1 ag pot: inactive; D1 mod: inactive; M1 antagonist: inactive; S1P3 agonist: inactive; M1 agonist: inactive

What do the screens show for `Cc1nc(NC(=O)c2ccccc2)sc1-c1csc(N)n1`?
S1P1 ag pot: inactive; D1 mod: inactive; M1 antagonist: inactive; S1P3 agonist: inactive; M1 agonist: inactive

What do the screens show for `COc1cccc(C(=O)Cn2c(=N)n(C)c3ccccc32)c1`?
S1P1 ag pot: inactive; D1 mod: inactive; M1 antagonist: -4.95; S1P3 agonist: inactive; M1 agonist: inactive; M1 antag conf: 443; mGluR4 antag: inactive

How did Cc1cc2nc(C)c(Cc3ccccc3)c(=O)n2[nH]1 do in these assays?
S1P1 ag pot: inactive; D1 mod: inactive; M1 antagonist: inactive; S1P3 agonist: inactive; M1 agonist: inactive

Results for COc1ccc2[nH]c(=O)c(CN(Cc3ccco3)Cc3nnnn3Cc3ccccc3)cc2c1 ?
S1P1 ag pot: inactive; D1 mod: inactive; M1 antagonist: inactive; S1P3 agonist: inactive; M1 agonist: inactive

Results for CN(C)CCSc1nc(N)c2c3c(sc2n1)CN(C)CC3 ?
D1 mod: inactive; M1 antagonist: -6.2; M1 agonist: inactive; M1 antag conf: 545; mGluR4 antag: inactive

Results for CCN(CC)CCCN1C(=O)C(O)=C(C(=O)c2cc3cccc(OC)c3o2)C1c1ccncc1 (stereo not given) ?
S1P1 ag pot: inactive; D1 mod: inactive; M1 antagonist: inactive; S1P3 agonist: inactive; M1 agonist: inactive

How did Cc1cc(NS(=O)(=O)c2ccc(NC(=O)COc3ccccc3Cl)cc2)no1 do in these assays?
S1P1 ag pot: inactive; D1 mod: inactive; M1 antagonist: inactive; S1P3 agonist: inactive; M1 agonist: inactive

What do the screens show for `Cc1cc(NC(=O)CN2CCN(c3ccccc3F)CC2)nc2c1c(=O)oc1ccccc12`?
S1P1 ag pot: inactive; D1 mod: inactive; M1 antagonist: inactive; S1P3 agonist: inactive; M1 agonist: inactive

What do the screens show for `O=C(NCCN1CCOCC1)C1CCC(=O)N1C1CCCCC1` (stereo not given)?
S1P1 ag pot: inactive; D1 mod: inactive; M1 antagonist: -1.44; S1P3 agonist: inactive; M1 agonist: inactive; M1 antag conf: inactive; mGluR4 antag: inactive

How did Cc1ccc(Cl)cc1N1CCN(C(c2ccc(C#N)cc2)c2nnnn2C2CCCC2)CC1 (stereo not given) do in these assays?
S1P1 ag pot: inactive; D1 mod: inactive; M1 antagonist: -4.07; S1P3 agonist: inactive; M1 agonist: inactive; M1 antag conf: inactive; mGluR4 antag: inactive

How did COC(=O)c1cc(NC(=O)C2COc3ccccc3O2)cc(C(=O)OC)c1 (stereo not given) do in these assays?
S1P1 ag pot: inactive; D1 mod: inactive; M1 antagonist: -13.1; S1P3 agonist: inactive; M1 agonist: inactive; M1 antag conf: inactive; mGluR4 antag: inactive

Results for CCCC1COC(Cn2cncn2)(c2ccc(C)cc2)O1 (stereo not given) ?
S1P1 ag pot: inactive; D1 mod: inactive; M1 antagonist: -12.9; S1P3 agonist: inactive; M1 agonist: inactive; M1 antag conf: inactive; mGluR4 antag: inactive

What do the screens show for `CCOC(=O)C(NC(=O)OC(C)C)(Nc1nccs1)C(F)(F)F` (stereo not given)?
S1P1 ag pot: inactive; D1 mod: inactive; M1 antagonist: inactive; S1P3 agonist: inactive; M1 agonist: inactive

Results for CCN1CCc2c(C#N)c(N3CCOCC3)nc(NCc3ccccc3)c2C1 ?
S1P1 ag pot: inactive; D1 mod: inactive; M1 antagonist: -2.18; S1P3 agonist: inactive; M1 agonist: inactive; M1 antag conf: inactive; mGluR4 antag: inactive

Results for O=C(Cn1nc(-c2ccc(Cl)cc2)ccc1=O)NCC1CCCO1 (stereo not given) ?
S1P1 ag pot: inactive; D1 mod: inactive; M1 antagonist: -0.801; S1P3 agonist: inactive; M1 agonist: inactive; M1 antag conf: inactive; mGluR4 antag: inactive

How did Cc1ccc(C)c(N2C(=O)CC(N3CCN(Cc4ccc5c(c4)OCO5)CC3)C2=O)c1 (stereo not given) do in these assays?
S1P1 ag pot: inactive; D1 mod: inactive; M1 antagonist: -2.93; S1P3 agonist: inactive; M1 agonist: inactive; M1 antag conf: 542; mGluR4 antag: inactive

Results for Cc1cc(=O)n(C)c(=O)n1CC(=O)N1CCCCCC1 ?
S1P1 ag pot: inactive; D1 mod: inactive; M1 antagonist: inactive; S1P3 agonist: inactive; M1 agonist: inactive

Results for CCOC(=O)c1cccc(Nc2nc(C)cc(C)n2)c1 ?
S1P1 ag pot: inactive; D1 mod: inactive; M1 antagonist: inactive; S1P3 agonist: inactive; M1 agonist: inactive

What do the screens show for `CCOc1ccccc1N(C(=O)Cn1nnnc1-c1ccc(C)o1)C(CC)C(=O)NC(C)(C)C` (stereo not given)?
S1P1 ag pot: inactive; D1 mod: inactive; M1 antagonist: inactive; S1P3 agonist: inactive; M1 agonist: inactive

What do the screens show for `CN1CCCN=C1COC(=O)C(O)(c1ccccc1)C1CCCCC1` (stereo not given)?
S1P1 ag pot: inactive; D1 mod: inactive; M1 antagonist: -15.7; S1P3 agonist: inactive; M1 agonist: inactive; M1 antag conf: 25.9; mGluR4 antag: inactive

What do the screens show for `CN(C)C(CNC(=O)C1CCCN(C(=O)c2ccc(Cl)cc2)C1)c1ccco1` (stereo not given)?
S1P1 ag pot: inactive; D1 mod: inactive; M1 antagonist: -3.64; S1P3 agonist: inactive; M1 agonist: inactive; M1 antag conf: inactive; mGluR4 antag: inactive
